Assay results published in ChEMBL document CHEMBL4330076, “Quinazolin-2,4-dione-Based Hydroxamic Acids as Selective Histone Deacetylase-6 Inhibitors for Treatment of Non-Small Cell Lung Cancer” (J Med Chem, 2019).

Assays:
A549 [1] = assay: Induction of apoptosis in human A549 cells assessed as necrotic cells at 4 uM after 24 hrs by Annexin V/propidium iodide staining-based flow cytometric analysis (reference value: 1.1%); assay type: functional
[2] = Ratio of drug uptake in C57BL/6 mouse liver at 40 mg/kg, po administered via gavage co-administered with paclitaxel at 10 mg/kg, ip by LC-MS/MS analysis to drug uptake in C57BL/6 mouse liver at 40 mg/kg, po administered via gavage by LC-MS/MS analysis; assay type: ADME, organism-based; settings: in vivo
[3] = AUC (0 to 24 hrs) in C57BL/6 mouse lung at 40 mg/kg, po administered via gavage by LC-MS/MS analysis; assay type: ADME, organism-based; parameters: time < 24 hr, dose 40 mg/kg, route oral; settings: in vivo
[4] = Ratio of AUC (0 to 24 hrs) in lung to plasma of C57BL/6 mouse at 40 mg/kg, po administered via gavage by LC-MS/MS analysis; assay type: ADME, organism-based; settings: read-out: Ratio AUC
[5] = Ratio of drug uptake in C57BL/6 mouse plasma at 40 mg/kg, po administered via gavage co-administered with paclitaxel at 10 mg/kg, ip by LC-MS/MS analysis to drug uptake in C57BL/6 mouse plasma at 40 mg/kg, po administered via gavage by LC-MS/MS analysis; assay type: ADME, organism-based; settings: in vivo
[6] = Drug uptake in C57BL/6 mouse kidney at 40 mg/kg, po administered via gavage co-administered with paclitaxel at 10 mg/kg, ip by LC-MS/MS analysis; assay type: ADME, organism-based; settings: in vivo
[7] = test system: Lewis lung carcinoma cell line; assay: Induction of apoptosis in mouse LL/2 cells assessed as late apoptotic cells at 4 uM after 24 hrs in presence of paclitaxel by Annexin V/propidium iodide staining-based flow cytometric analysis (reference value: 8.7%); assay type: functional
[8] = test system: Lewis lung carcinoma cell line; assay: Cytotoxicity against mouse LL/2 cells at 4 uM after 72 hrs in presence of paclitaxel by MTT assay relative to control; assay type: functional
Outline: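 Mouse LL/2 cells treated with inhibitor alone or combined with paclitaxel for 3 days. Viability measured by MTT assay relative to untreated control.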

[9] = test system: Lewis lung carcinoma cell line; assay: Antitumor activity against mouse LL/2 cells implanted in C57BL/6 mouse assessed as tumor growth inhibition at 40 to 80 mg/kg, po qd administered for 21 consecutive days relative to control; assay type: functional
[10] = Ratio of drug uptake in C57BL/6 mouse kidney at 40 mg/kg, po administered via gavage co-administered with paclitaxel at 10 mg/kg, ip by LC-MS/MS analysis to drug uptake in C57BL/6 mouse kidney at 40 mg/kg, po administered via gavage by LC-MS/MS analysis; assay type: ADME, organism-based; settings: in vivo
[11] = target: T1, Protein deacetylase HDAC6 (Homo sapiens, UniProt Q9UBN7); assay: Competitive inhibition of human HDAC6 CD2 expressed in Escherichia coli BL21 (RIL) using Boc-Lys (Ac)-AMC as substrate preincubated for 10 mins followed by substrate addition and measured after 30 mins by fluorescence assay
T1 sequence (Q9UBN7 whole entry): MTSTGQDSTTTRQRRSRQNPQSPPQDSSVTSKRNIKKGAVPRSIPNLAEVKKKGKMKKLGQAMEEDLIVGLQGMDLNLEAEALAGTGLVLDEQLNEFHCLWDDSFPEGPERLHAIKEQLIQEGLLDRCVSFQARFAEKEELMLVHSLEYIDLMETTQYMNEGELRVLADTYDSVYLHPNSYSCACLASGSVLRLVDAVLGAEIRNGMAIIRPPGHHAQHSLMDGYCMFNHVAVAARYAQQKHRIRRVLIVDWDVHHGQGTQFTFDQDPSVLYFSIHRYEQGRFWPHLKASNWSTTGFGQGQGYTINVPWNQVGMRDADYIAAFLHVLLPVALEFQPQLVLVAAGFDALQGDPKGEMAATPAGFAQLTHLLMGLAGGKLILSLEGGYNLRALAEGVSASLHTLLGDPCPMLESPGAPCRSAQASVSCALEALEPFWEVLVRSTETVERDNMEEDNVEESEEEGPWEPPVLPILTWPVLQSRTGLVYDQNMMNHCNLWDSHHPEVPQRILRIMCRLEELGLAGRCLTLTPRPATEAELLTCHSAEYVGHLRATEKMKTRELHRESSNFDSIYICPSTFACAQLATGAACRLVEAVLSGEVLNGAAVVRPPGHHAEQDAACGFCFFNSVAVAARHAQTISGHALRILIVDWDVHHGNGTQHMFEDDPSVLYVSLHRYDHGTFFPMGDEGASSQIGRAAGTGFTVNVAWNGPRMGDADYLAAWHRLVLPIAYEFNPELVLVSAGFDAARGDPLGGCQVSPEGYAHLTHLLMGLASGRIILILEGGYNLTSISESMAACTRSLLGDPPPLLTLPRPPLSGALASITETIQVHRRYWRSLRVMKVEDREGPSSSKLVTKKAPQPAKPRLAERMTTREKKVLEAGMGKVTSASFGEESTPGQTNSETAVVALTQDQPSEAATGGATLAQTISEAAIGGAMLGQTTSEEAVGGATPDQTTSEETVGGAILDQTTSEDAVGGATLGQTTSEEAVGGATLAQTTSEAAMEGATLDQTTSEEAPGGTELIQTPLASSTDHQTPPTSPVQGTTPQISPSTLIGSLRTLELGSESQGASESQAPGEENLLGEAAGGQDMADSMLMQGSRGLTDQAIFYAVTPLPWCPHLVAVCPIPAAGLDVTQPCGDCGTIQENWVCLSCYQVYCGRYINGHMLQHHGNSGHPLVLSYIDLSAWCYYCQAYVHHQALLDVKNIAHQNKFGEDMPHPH

A549 [12] = assay: Induction of apoptosis in human A549 cells assessed as necrotic cells at 4 uM after 24 hrs in presence of paclitaxel by Annexin V/propidium iodide staining-based flow cytometric analysis (reference value: 1.1%); assay type: functional
[13] = test system: Lewis lung carcinoma cell line; assay: Induction of apoptosis in mouse LL/2 cells assessed as viable cells at 4 uM after 24 hrs in presence of paclitaxel by Annexin V/propidium iodide staining-based flow cytometric analysis (reference value: 82.3%); assay type: functional
[14] = test system: Lewis lung carcinoma cell line; assay: Induction of apoptosis in mouse LL/2 cells assessed as early apoptotic cells at 4 uM after 24 hrs in presence of paclitaxel by Annexin V/propidium iodide staining-based flow cytometric analysis (reference value: 1.8%); assay type: functional
A549 [15] = assay: Cytotoxicity against human A549 cells after 72 hrs by MTT assay; assay type: functional, cell-based; settings: A549, 72 h
Outline: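 Human A549 lung cancer cells exposed to serial dilutions of inhibitor at 37 °C for 72 h. Cytotoxicity expressed as IC50.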

[16] = Drug metabolism in C57BL/6 mouse plasma assessed as hydrolysis metabolite formation at 40 mg/kg, po administered via gavage by LC-MS/MS analysis; assay type: ADME, organism-based; settings: in vivo
[17] = Drug metabolism in C57BL/6 mouse kidney assessed as hydrolysis metabolite formation at 40 mg/kg, po administered via gavage by LC-MS/MS analysis; assay type: ADME, organism-based; settings: in vivo
[18] = Ratio of compound AUC (0 to 24 hrs) to ACY-1215 AUC (0 to 24 hrs) in C57BL/6 mouse liver at 40 mg/kg, po administered via gavage by LC-MS/MS analysis; assay type: ADME, organism-based; settings: in vivo
[19] = Drug uptake in C57BL/6 mouse liver at 40 mg/kg, po administered via gavage by LC-MS/MS analysis; assay type: ADME, organism-based; settings: in vivo

Ratio [2]: 0.9 | AUC [3]: 1335 ng·h/g | Kp [4]: 18.8 | Ratio [5]: 12.3 | Drug uptake [6]: 392 ng/g | Ratio [10]: 3 | Ki [11]: 0.0037 µM | Drug metabolism [16]: Metabolite_Detected | Drug metabolism [17]: Metabolite_Detected | Ratio AUC [18]: 4.4 | Drug uptake [19]: 782 ng/g
Structure (SMILES): O=C(NO)c1ccc(Cn2c(=O)n(CCc3ccccc3)c(=O)c3ccccc32)cc1
Activity (A549 [1]): 0.7% | Activity [7]: 21.2% | Activity [8]: 80 - 90% | TGI [9]: 63.4% | Activity (A549 [12]): 0.5% | Activity [13]: 64.8% | Activity [14]: 8.8% | IC50 (A549 [15]): 7.87 µM
